target: Protein farnesyltransferase (Rattus norvegicus, UniProt Q02293+Q04631); experiment: Inhibitory concentration against rat brain farnesyltransferase
Procedure, shortened: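 Rat brain FTase (40-fold purified), pH 7.4, in 30 mM potassium phosphate, 5 mM phosphate plus 50 mM Hepes, or 50 mM Hepes. Buffer also held 7 mM DTT, 1.2 mM MgCl2 and protease inhibitors. Final substrates were 0.12 μM [1-3H]FPP and 0.1 μM biotinyl-aminoheptanoyl-TKCVIM, with inhibitor varied from DMSO stock. Reaction ran 30 min at 37 °C, was stopped with streptavidin beads, and was counted by scintillation proximity. Generally n = 2.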

IC50 | SMILES
15 nM | C[C@H](NC(=O)[C@@H](Cc1c[nH]c2ccccc12)NC(=O)[C@H](NC(=O)[C@@H](Cc1ccc(OCc2ccccc2)cc1)NC(=O)[C@@H](Cc1cnc[nH]1)NC(=O)OCc1ccccc1)[C@@H](C)OCc1ccccc1)C(N)=O
1600 nM | C[C@H](NC(=O)[C@@H](Cc1c[nH]c2ccccc12)NC(=O)[C@@H](COCc1ccccc1)NC(=O)[C@@H](Cc1ccc(OCc2ccccc2)cc1)NC(=O)[C@@H](Cc1cnc[nH]1)NC(=O)OCC1c2ccccc2-c2ccccc21)C(N)=O
82 nM | C[C@H](NC(=O)[C@@H](Cc1c[nH]c2ccccc12)NC(=O)[C@@H](COCc1ccccc1)NC(=O)[C@@H](Cc1ccc(OCc2ccccc2)cc1)NC(=O)C(Cc1c[nH]cn1)NC(=O)OCc1ccccc1)C(N)=O (stereo not given in full)
38 nM | C[C@H](NC(=O)[C@@H](Cc1c[nH]c2ccccc12)NC(=O)[C@@H](COCc1ccccc1)NC(=O)[C@H](CC(=O)O)NC(=O)[C@@H](Cc1c[nH]cn1)NC(=O)OCc1ccccc1)C(N)=O
1000 nM | C[C@H](NC(=O)[C@@H](Cc1c[nH]c2ccccc12)NC(=O)[C@@H](COCc1ccccc1)NC(=O)[C@H](C)NC(=O)[C@@H](Cc1c[nH]cn1)NC(=O)OCc1ccccc1)C(N)=O
4900 nM | C[C@H](NC(=O)[C@@H](Cc1c[nH]c2ccccc12)NC(=O)[C@@H](COCc1ccccc1)NC(=O)[C@H](CS)NC(=O)[C@@H](Cc1c[nH]cn1)NC(=O)OCc1ccccc1)C(N)=O
> 20000 nM | C[C@H](NC(=O)[C@@H](Cc1c[nH]c2ccccc12)NC(=O)[C@@H](COCc1ccccc1)NC(=O)[C@@H](Cc1ccc(OCc2ccccc2)cc1)NC(=O)[C@@H](Cc1c[nH]cn1)NC(=O)[C@@H]1CCC(=O)N1)C(N)=O
3800 nM | C[C@H](NC(=O)[C@@H](Cc1c[nH]c2ccccc12)NC(=O)[C@@H](COCc1ccccc1)NC(=O)[C@@H](Cc1ccc(OCc2ccccc2)cc1)NC(=O)[C@@H](Cc1c[nH]cn1)NC(=O)OC1CCCCC1)C(N)=O
130 nM | C[C@H](NC(=O)[C@@H](Cc1c[nH]c2ccccc12)NC(=O)C(Cc1ccccc1)NC(=O)[C@@H](Cc1ccc(OCc2ccccc2)cc1)NC(=O)[C@@H](Cc1c[nH]cn1)NC(=O)OCc1ccccc1)C(N)=O (stereo not given in full)
4700 nM | C[C@H](NC(=O)[C@@H](Cc1c[nH]c2ccccc12)NC(=O)[C@@H](COCc1ccccc1)NC(=O)[C@@H](Cc1ccc(OCc2ccccc2)cc1)NC(=O)C(N)CCCNC(=O)OCc1ccccc1)C(N)=O (stereo not given in full)
> 20000 nM | C[C@H](NC(=O)[C@@H](Cc1c[nH]c2ccccc12)NC(=O)[C@@H](COCc1ccccc1)NC(=O)[C@@H](Cc1ccc(OCc2ccccc2)cc1)NC(=O)C(Cc1c[nH]c2ccccc12)NC(=O)OCc1ccccc1)C(N)=O (stereo not given in full)
64 nM | C[C@H](NC(=O)[C@@H](Cc1c[nH]c2ccccc12)NC(=O)[C@@H](COCc1ccccc1)NC(=O)[C@@H](Cc1ccc(OCc2ccccc2)cc1)NC(=O)[C@@H](Cc1cnc[nH]1)NC(=O)OCc1ccccc1)C(=O)NN
48 nM | COC(=O)[C@H](C)NC(=O)[C@@H](Cc1c[nH]c2ccccc12)NC(=O)[C@@H](COCc1ccccc1)NC(=O)[C@@H](Cc1ccc(OCc2ccccc2)cc1)NC(=O)[C@@H](Cc1cnc[nH]1)NC(=O)OCc1ccccc1
> 20000 nM | C[C@H](NC(=O)[C@@H](Cc1c[nH]c2ccccc12)NC(=O)[C@@H](COCc1ccccc1)NC(=O)[C@@H](Cc1ccc(OCc2ccccc2)cc1)NC(=O)C(Cc1ccccc1)NC(=O)OCc1ccccc1)C(N)=O (stereo not given in full)
170 nM | CCNC(=O)[C@H](C)NC(=O)[C@@H](Cc1c[nH]c2ccccc12)NC(=O)[C@@H](COCc1ccccc1)NC(=O)[C@@H](Cc1ccc(OCc2ccccc2)cc1)NC(=O)[C@@H](Cc1c[nH]cn1)NC(=O)OCc1ccccc1
13000 nM | C[C@H](NC(=O)[C@@H](Cc1c[nH]c2ccccc12)NC(=O)[C@H](COCc1ccccc1)NC(=O)[C@@H](Cc1ccc(OCc2ccccc2)cc1)NC(=O)[C@@H](Cc1cnc[nH]1)NC(=O)OCc1ccccc1)C(N)=O
1900 nM | C[C@H](NC(=O)[C@@H](Cc1c[nH]c2ccccc12)NC(=O)[C@@H](COCc1ccccc1)NC(=O)C(CCCCN)NC(=O)[C@@H](Cc1cnc[nH]1)NC(=O)OCc1ccccc1)C(N)=O (stereo not given in full)
54 nM | C[C@H](NC(=O)[C@@H](Cc1c[nH]c2ccccc12)NC(=O)[C@@H](COCc1ccccc1)NC(=O)C(CCC(N)=O)NC(=O)[C@@H](Cc1cnc[nH]1)NC(=O)OCc1ccccc1)C(N)=O (stereo not given in full)
170 nM | C[C@H](NC(=O)[C@@H](Cc1c[nH]c2ccccc12)NC(=O)[C@@H](COCc1ccccc1)NC(=O)[C@@H](Cc1ccc(OCc2ccccc2)cc1)NC(=O)C(CS)NC(=O)OCc1ccccc1)C(N)=O (stereo not given in full)
4 nM | C[C@H](NC(=O)[C@@H](Cc1c[nH]c2ccccc12)NC(=O)[C@@H](CS)NC(=O)[C@@H](Cc1ccc(OCc2ccccc2)cc1)NC(=O)[C@@H](Cc1cnc[nH]1)NC(=O)OCc1ccccc1)C(N)=O

IC50 | SMILES
200 nM | C[C@H](NC(=O)[C@@H](Cc1c[nH]c2ccccc12)NC(=O)[C@@H](CCC(=O)O)NC(=O)[C@@H](Cc1ccc(OCc2ccccc2)cc1)NC(=O)[C@@H](Cc1c[nH]cn1)NC(=O)OCc1ccccc1)C(N)=O
8.5 nM | CC(NC(=O)[C@@H](Cc1c[nH]c2ccccc12)NC(=O)[C@@H](COCc1ccccc1)NC(=O)[C@@H](Cc1ccc(OCc2ccccc2)cc1)NC(=O)[C@@H](Cc1c[nH]cn1)NC(=O)OCc1ccccc1)C(N)=O (stereo not given in full)
3200 nM | C[C@H](NC(=O)[C@@H](Cc1c[nH]c2ccccc12)NC(=O)[C@@H](COCc1ccccc1)NC(=O)[C@@H](Cc1ccc(OCc2ccccc2)cc1)NC(=O)[C@@H](Cc1cnc[nH]1)NC(=O)OC1CCC1)C(N)=O
48 nM | C[C@H](NC(=O)[C@@H](Cc1c[nH]c2ccccc12)NC(=O)[C@@H](COCc1ccccc1)NC(=O)[C@@H](Cc1ccc(OCc2ccccc2)cc1)NC(=O)[C@@H](Cc1c[nH]cn1)NC(=O)OCc1ccccc1)C(=O)O
8700 nM | C[C@H](NC(=O)[C@H](Cc1c[nH]c2ccccc12)NC(=O)[C@@H](COCc1ccccc1)NC(=O)[C@@H](Cc1ccc(OCc2ccccc2)cc1)NC(=O)[C@@H](Cc1cnc[nH]1)NC(=O)OCc1ccccc1)C(N)=O
35 nM | C[C@H](NC(=O)[C@@H](Cc1c[nH]c2ccccc12)NC(=O)[C@@H](COCc1ccccc1)NC(=O)[C@@H](Cc1ccc(OCc2ccccc2)cc1)NC(=O)[C@H](Cc1cnc[nH]1)NC(=O)OCc1ccccc1)C(N)=O
15 nM | C[C@H](NC(=O)[C@@H](Cc1c[nH]c2ccccc12)NC(=O)[C@@H](CSCc1ccccc1)NC(=O)[C@@H](Cc1ccc(OCc2ccccc2)cc1)NC(=O)[C@@H](Cc1cnc[nH]1)NC(=O)OCc1ccccc1)C(N)=O
18 nM | C[C@H](NC(=O)[C@@H](Cc1c[nH]c2ccccc12)NC(=O)[C@@H](COCc1ccccc1)NC(=O)[C@@H](CCc1ccccc1)NC(=O)[C@@H](Cc1c[nH]cn1)NC(=O)OCc1ccccc1)C(N)=O
1800 nM | C[C@H](NC(=O)[C@@H](Cc1c[nH]c2ccccc12)NC(=O)[C@@H](CO)NC(=O)[C@@H](Cc1ccc(OCc2ccccc2)cc1)NC(=O)[C@@H](Cc1cnc[nH]1)NC(=O)OCc1ccccc1)C(N)=O
250 nM | CC(NC(=O)[C@@H](COCc1ccccc1)NC(=O)[C@@H](Cc1ccc(OCc2ccccc2)cc1)NC(=O)[C@@H](Cc1cnc[nH]1)NC(=O)OCc1ccccc1)C(=O)N[C@@H](C)C(N)=O (stereo not given in full)
4500 nM | C[C@H](NC(=O)[C@@H](Cc1c[nH]c2ccccc12)NC(=O)[C@@H](COCc1ccccc1)NC(=O)[C@@H](Cc1ccc(OCc2ccccc2)cc1)NC(=O)[C@H](N)Cc1cnc[nH]1)C(N)=O
10000 nM | CC(=O)N[C@H](Cc1cnc[nH]1)C(=O)N[C@H](Cc1ccc(OCc2ccccc2)cc1)C(=O)N[C@H](COCc1ccccc1)C(=O)N[C@H](Cc1c[nH]c2ccccc12)C(=O)N[C@@H](C)C(N)=O
2500 nM | C[C@H](NC(=O)C(Cc1ccccc1)NC(=O)[C@@H](COCc1ccccc1)NC(=O)[C@@H](Cc1ccc(OCc2ccccc2)cc1)NC(=O)[C@@H](Cc1cnc[nH]1)NC(=O)OCc1ccccc1)C(N)=O (stereo not given in full)
1100 nM | CC(NC(=O)[C@@H](Cc1ccc(OCc2ccccc2)cc1)NC(=O)[C@@H](Cc1c[nH]cn1)NC(=O)OCc1ccccc1)C(=O)N[C@H](Cc1c[nH]c2ccccc12)C(=O)N[C@@H](C)C(N)=O (stereo not given in full)
> 20000 nM | CC(NC(=O)OCc1ccccc1)C(=O)N[C@H](Cc1ccc(OCc2ccccc2)cc1)C(=O)N[C@H](COCc1ccccc1)C(=O)N[C@H](Cc1c[nH]c2ccccc12)C(=O)N[C@@H](C)C(N)=O (stereo not given in full)
18 nM | C[C@H](NC(=O)[C@@H](Cc1c[nH]c2ccccc12)NC(=O)[C@@H](COCc1ccccc1)NC(=O)C(CCC(=O)O)NC(=O)[C@@H](Cc1c[nH]cn1)NC(=O)OCc1ccccc1)C(N)=O (stereo not given in full)
66 nM | C[C@H](NC(=O)[C@@H](Cc1c[nH]c2ccccc12)NC(=O)[C@@H](COCc1ccccc1)NC(=O)C(CC1CCCCC1)NC(=O)[C@@H](Cc1cnc[nH]1)NC(=O)OCc1ccccc1)C(N)=O (stereo not given in full)
9 nM | C[C@@H](NC(=O)[C@H](Cc1c[nH]c2ccccc12)NC(=O)[C@H](COCc1ccccc1)NC(=O)[C@H](Cc1ccccc1)NC(=O)[C@H](Cc1c[nH]cn1)NC(=O)OCc1ccccc1)C(N)=O (single isomer, unassigned)
170 nM | C[C@@H](NC(=O)[C@H](Cc1c[nH]c2ccccc12)NC(=O)[C@H](COCc1ccccc1)NC(=O)[C@@H](Cc1ccc(O)cc1)NC(=O)[C@H](Cc1cnc[nH]1)NC(=O)OCc1ccccc1)C(N)=O (stereo in doubt)
79 nM | C[C@@H](NC(=O)[C@H](Cc1c[nH]c2ccccc12)NC(=O)[C@H](COCc1ccccc1)NC(=O)[C@@H](Cc1ccccc1)NC(=O)[C@H](Cc1cnc[nH]1)NC(=O)OCc1ccccc1)C(N)=O (stereo in doubt)

Reference: ChEMBL document CHEMBL1130162, “Structure-activity relationships of cysteine-lacking pentapeptide derivatives that inhibit ras farnesyltransferase” (J Med Chem, 1997)
